Our source for the Activity, IC50 and viability values is ChEMBL document CHEMBL3813688, “Synthesis, antitumor activity and mechanism of action of novel 1,3-thiazole derivatives containing hydrazide-hydrazone and carboxamide moiety” (Bioorg Med Chem Lett, 2016).

In brackets after ≈: the same amount, converted by molar mass.

Test [1] relates to HepG2. The experiment in a line: Induction of apoptosis in human HepG2 cells assessed as early apoptotic cells at 3.64 ug/ml after 24 to 48 hrs by Annexin V-FITC/propidium iodide staining based flow cytometry (reference value: 2.5 %). The test is classed as functional. (In general: A flow cytometer gives signals particle by particle.)
The subject of test [2] is HeLa. Kind of test: Cytotoxicity against human HeLa cells assessed as cell growth inhibition after 72 hrs by MTT assay. The test is classed as functional, cell-based. The procedure, abridged:
(§1)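 MTT growth assay in human cancer lines (MCF-7, HepG2, BGC-823, HeLa, A549), 72 h after treatment; 5-fluorouracil as reference. IC50 (μg/mL) taken as concentration giving 50% growth inhibition versus untreated control.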
Background: Formazan colour is commonly taken as a measure of viable cells.

For test [3], the system named is MCF7. The experiment in a line: Cytotoxicity against human MCF7 cells assessed as cell growth inhibition after 72 hrs by MTT assay. The test is classed as functional, cell-based. Particulars: MCF7, 72 h. The procedure, abridged: as §1
Test [4] is described as follows: Cytotoxicity against human HL7702 cells assessed as cell growth inhibition after 72 hrs by MTT assay. The test is classed as cell-based. To be noted: L02, 72 h.
In test [5] the test system is HepG2. Kind of test: Induction of apoptosis in human HepG2 cells assessed as viable cells at 1.82 ug/ml after 24 to 48 hrs by Annexin V-FITC/propidium iodide staining based flow cytometry (reference value: 95.6 %). The test is classed as functional. To be noted: read-out: Activity.
For test [6], the system named is HepG2. Kind of test: Cytotoxicity against human HepG2 cells assessed as cell growth inhibition after 72 hrs by MTT assay. The test is classed as functional, cell-based. To be noted: HepG2, 72 h. Summed up:
as §1

For test [7], the system named is HepG2. The experiment in a line: Induction of apoptosis in human HepG2 cells assessed as necrotic cells at 3.64 ug/ml after 24 to 48 hrs by Annexin V-FITC/propidium iodide staining based flow cytometry (reference value: 1.8 %). The test is classed as functional.
Test [8] has as its system HepG2. Kind of test: Induction of apoptosis in human HepG2 cells assessed as late apoptotic cells at 3.64 ug/ml after 24 to 48 hrs by Annexin V-FITC/propidium iodide staining based flow cytometry (reference value: 0.1 %). The test is classed as functional.
Test [9] concerns HepG2. The experiment in a line: Induction of apoptosis in human HepG2 cells assessed as necrotic cells at 1.82 ug/ml after 24 to 48 hrs by Annexin V-FITC/propidium iodide staining based flow cytometry (reference value: 1.8 %). The test is classed as functional.
The test system of test [10] is HepG2. The experiment in a line: Induction of apoptosis in human HepG2 cells assessed as viable cells at 3.64 ug/ml after 24 to 48 hrs by Annexin V-FITC/propidium iodide staining based flow cytometry (reference value: 95.6 %). The test is classed as functional. Particulars: read-out: Activity.
Test [11] relates to HepG2. Kind of test: Induction of apoptosis in human HepG2 cells assessed as early apoptotic cells at 1.82 ug/ml after 24 to 48 hrs by Annexin V-FITC/propidium iodide staining based flow cytometry (reference value: 2.5 %). In kind it is functional.
Test [12] concerns A549. Kind of test: Cytotoxicity against human A549 cells assessed as cell growth inhibition after 72 hrs by MTT assay. In kind it is functional, cell-based. Particulars: A549, 72 h. The procedure, abridged:
as §1

The test system of test [13] is HepG2. Kind of test: Induction of apoptosis in human HepG2 cells assessed as late apoptotic cells at 1.82 ug/ml after 24 to 48 hrs by Annexin V-FITC/propidium iodide staining based flow cytometry (reference value: 0.1 %). The test is classed as functional.
The nature of test [14]: Cytotoxicity against human BCG823 cells assessed as cell growth inhibition after 72 hrs by MTT assay. The test is classed as functional, cell-based. Particulars: BCG823, 72 h. The procedure, abridged:
as §1

What is called IC50 is the concentration needed to halve the response being measured. Consider `CN(C(=O)NC(=O)c1ccc(C(F)(F)F)cc1)c1nc(C(F)(F)F)c(C(=O)N/N=C/c2ccccc2C(F)(F)F)s1`, for which the Activity in [1] stood at 18.6%; in test [7], 3.2%; in test [8] it was 0.3%; in [9], 0.3%; in [11] it was 7.8%; in test [13], 0.4%. Moreover, the half-maximal inhibitory concentration (IC50) in [2] is 3.76 µg/mL (≈ 6.15 µM); in [3], 2.21 µg/mL (≈ 3.61 µM); in test [4], 12.4 µg/mL (≈ 20.3 µM); in test [6], 3.64 µg/mL (≈ 5.95 µM); in test [12] it was 6.68 µg/mL (≈ 10.9 µM); in [14] it was 2.53 µg/mL (≈ 4.14 µM). For the same compound, the viability at 1.82 µg/mL in test [5] turned out to be 91.5%. Further, the viability at 3.64 µg/mL in test [10] was 77.9%.
For the compound `CN(C(=O)NC(=O)c1ccc(C(F)(F)F)cc1)c1nc(C(F)(F)F)c(C(=O)N/N=C/c2cccc(C(F)(F)F)c2)s1`, the concentration for half-maximal inhibition (IC50) in [2] stood at 6.2 µg/mL (≈ 10.1 µM); in test [3] it was 8.95 µg/mL (≈ 14.6 µM); in test [4], 18 µg/mL (≈ 29.4 µM); in test [6], 7.95 µg/mL (≈ 13 µM); in [12], 6.66 µg/mL (≈ 10.9 µM); in [14] it was 1.84 µg/mL (≈ 3.01 µM).
